Experiment [1] in a line: Cytotoxicity against human A549 cells after 72 hrs by MTT assay. Particulars: A549, 72 h.
A short description of experiment [2]: Cytotoxicity against human HT-29 cells after 72 hrs by MTT assay. Type of experiment: functional, cell-based. Particulars: HT-29, 72 h. In short, it runs like this: (§1)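 Cells grown in MEM with 10% FBS; about 4×10^3 cells per well of 96-well plate, 24 h at 37 °C, 5% CO2, then test compounds at indicated final concentrations for 72 h. Each tested three times; IC50 as mean ± SD.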

Experiment [3] is described as follows: Cytotoxicity against human MKN45 cells after 72 hrs by MTT assay. Particulars: MKN-45, 72 h.
Experiment [4] can be described thus: Cytotoxicity against human MDA-MB-231 cells after 72 hrs by MTT assay. Type of experiment: functional, cell-based. Particulars: MDA-MB-231, 72 h. In short, it runs like this:
as §1

This passage reports IC50 results from ChEMBL document CHEMBL3853297, “Synthesis and biological evaluation of 4-(2-fluorophenoxy)-3,3'-bipyridine derivatives as potential c-met inhibitors” (Eur J Med Chem, 2016).

Each structure is given as a SMILES string.

In the case of `O=C(Nc1ccc(Oc2ccncc2-c2cccnc2)c(F)c1)c1nn(-c2ccc(F)cc2)c(=O)c2ccccc12`, the values for the IC50 in experiment [1], in experiment [2] and in experiment [3] were 820 nM, 990 nM and 320 nM, respectively.
Turning to `O=C(Nc1ccc(Oc2ccncc2-c2cccnc2)c(F)c1)C1=NN(c2ccc(F)c(F)c2)c2ccccc2S1(=O)=O`, the IC50 in experiment [1] was 1300 nM; in experiment [4] it was 34 nM; in experiment [2], 1550 nM; in experiment [3] it was 90 nM.
As for `O=C(Nc1ccc(Oc2ccncc2-c2cccnc2)c(F)c1)c1ccnn(-c2ccc(F)cc2)c1=O`, the IC50 in experiment [1] came out at 2880 nM; in experiment [4], 5200 nM; in experiment [2], 4770 nM; in experiment [3], 3120 nM.
As to `COc1ccc(-n2nc(C(=O)Nc3ccc(Oc4ccncc4-c4cccnc4)c(F)c3)c(=O)n(C)c2=O)c(OC)c1`, the IC50 in experiment [1] came to 890 nM; in experiment [4], 3270 nM; in experiment [2] it was 890 nM; in experiment [3] it was 2820 nM.
On to `Cn1cc(-c2ccc(F)cc2)cc(C(=O)Nc2ccc(Oc3ccncc3-c3cccnc3)c(F)c2)c1=O`, for which the IC50 in experiment [1] was 8300 nM; in experiment [4], 11900 nM; in experiment [2] it was 11200 nM; in experiment [3] it was 7100 nM.
For `O=C(Nc1ccc(Oc2ccncc2-c2cccnc2)c(F)c1)c1nn(-c2cccc(F)c2)c(=O)c2ccccc12`, the IC50 in experiment [1] came to 1750 nM; in experiment [4], 72 nM; in experiment [2], 410 nM; in experiment [3], 27 nM.
For the compound `COc1ccc(Nc2cc(Nc3ccc(Oc4ccncc4-c4cccnc4)c(F)c3)ncn2)cc1`, the IC50 in experiment [1] worked out at 2140 nM; in experiment [2], 4110 nM; in experiment [3], 1010 nM.
As for `Cn1cc(-c2ccccc2)cc(C(=O)Nc2ccc(Oc3ccncc3-c3cccnc3)c(F)c2)c1=O`, the IC50 worked out at 7600 nM in experiment [1], 9500 nM in experiment [4], 7420 nM in experiment [2] and 5400 nM in experiment [3].
Consider `Cn1c(=O)c(C(=O)Nc2ccc(Oc3ccncc3-c3cccnc3)c(F)c2)nn(-c2cccc(C(F)(F)F)c2)c1=O`, for which the IC50 in experiment [1] worked out at 460 nM; in experiment [4], 3980 nM; in experiment [2], 510 nM; in experiment [3], 1950 nM.
With `Cn1c(=O)c(C(=O)Nc2ccc(Oc3ccncc3-c3cccnc3)c(F)c2)nn(-c2ccc(F)c(Cl)c2)c1=O`, the IC50 came out at 12500 nM in experiment [1], 11300 nM in experiment [4], 4780 nM in experiment [2] and 10100 nM in experiment [3].
As to `Fc1ccc(Nc2cc(Nc3ccc(Oc4ccncc4-c4cccnc4)c(F)c3)ncn2)cc1`, the IC50 in experiment [1] worked out at 710 nM; in experiment [4] it was 14100 nM; in experiment [2], 330 nM; in experiment [3] it was 160 nM.
With `Cn1c(=O)c(C(=O)Nc2ccc(Oc3ccncc3-c3cccnc3)c(F)c2)nn(-c2ccccc2F)c1=O`, the IC50 in experiment [1] turned out to be 610 nM; in experiment [4], 6760 nM; in experiment [2], 2100 nM; in experiment [3], 4780 nM.
The corresponding values for `Cn1c(=O)c(C(=O)Nc2ccc(Oc3ccncc3-c3cccnc3)c(F)c2)nn(-c2ccc(Cl)cc2)c1=O` are 930 nM, 3220 nM, 440 nM and 1600 nM.
Consider `Fc1ccc(Nc2cc(Nc3ccc(Oc4ccncc4-c4cccnc4)c(F)c3)ncn2)cc1F`, for which the IC50 in experiment [1] worked out at 7630 nM; in experiment [4], 6770 nM; in experiment [2], 2320 nM; in experiment [3], 80 nM.
Take `O=C(Nc1ccc(Oc2ccncc2-c2cccnc2)c(F)c1)c1ccnn(-c2ccc(Cl)cc2)c1=O`: the IC50 in experiment [1] turned out to be 6560 nM; in experiment [4], 4840 nM; in experiment [2], 4560 nM; in experiment [3] it was 4230 nM.
In the case of `Cn1c(=O)c(C(=O)Nc2ccc(Oc3ccncc3-c3cccnc3)c(F)c2)nn(-c2c(Cl)cccc2Cl)c1=O`, the IC50 in experiment [1] was 720 nM; in experiment [4] it was 9690 nM; in experiment [2], 780 nM; in experiment [3] it was 3930 nM.
As to `O=C(Nc1ccc(Oc2ccncc2-c2cccnc2)c(F)c1)c1nn(-c2ccccc2)c(=O)c2ccccc12`, the IC50 in experiment [1] is 7900 nM; in experiment [4], 8200 nM; in experiment [2], 1240 nM; in experiment [3], 90 nM.
In the same order, the values of `Fc1cc(Nc2cc(Nc3cccc(Cl)c3)ncn2)ccc1Oc1ccncc1-c1cccnc1` are 180 nM, 90 nM, 690 nM and 30 nM.
With `O=C(Nc1ccc(Oc2ccncc2-c2cccnc2)c(F)c1)c1nn(-c2ccc(Cl)cc2)c(=O)c2ccccc12`, the IC50 in experiment [1] turned out to be 1020 nM; in experiment [2] it was 710 nM; in experiment [3], 430 nM.
As to `COc1ccc(-n2nc(C(=O)Nc3ccc(Oc4ccncc4-c4cccnc4)c(F)c3)c3ccccc3c2=O)cc1`, the IC50 in experiment [1] stood at 6800 nM; in experiment [4], 10400 nM; in experiment [3], 740 nM.
As for `Fc1cc(Nc2cc(Nc3ccc(Cl)cc3)ncn2)ccc1Oc1ccncc1-c1cccnc1`, the IC50 in experiment [1] stood at 1610 nM; in experiment [2], 980 nM; in experiment [3], 240 nM.
As for `O=C(Nc1ccc(Oc2ccncc2-c2cccnc2)c(F)c1)C1=NN(c2cccc(F)c2)c2ccccc2S1(=O)=O`, the IC50 in experiment [1] came out at 900 nM; in experiment [4] it was 10 nM; in experiment [2] it was 430 nM; in experiment [3] it was 3 nM.
Take `COc1cc(Nc2cc(Nc3ccc(Oc4ccncc4-c4cccnc4)c(F)c3)ncn2)cc(OC)c1`: the IC50 in experiment [1] came out at 560 nM; in experiment [4], 4240 nM; in experiment [2], 1130 nM; in experiment [3], 1750 nM.
As for `Fc1cc(Nc2cc(Nc3ccccc3)ncn2)ccc1Oc1ccncc1-c1cccnc1`, the IC50 in experiment [1] is 410 nM; in experiment [4], 2740 nM; in experiment [2], 880 nM; in experiment [3], 6300 nM.
On to `O=C(Nc1ccc(Oc2ccncc2-c2cccnc2)c(F)c1)C1=NN(c2ccccc2C(F)(F)F)c2ccccc2S1(=O)=O`, for which the IC50 in experiment [1] came to 120 nM; in experiment [4], 46 nM; in experiment [2], 190 nM; in experiment [3], 27 nM.
